≈ marks a conversion by molar mass, not a printed value. Where “and” joins values, the source holds several entries; their conditions need not be identical. Equal values may be shown once. Calls of active or inactive are those of the source. The rule behind the calls is not given here.
What was measured:
microRNA 21 [1] = test: Displacement of F-neo from premature miRNA21 (unknown origin) at 100 nM by fluorescence assay relative to control; format: nucleic-acid assay
Method in brief: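 Competition fluorescence: pre-miR21 (12.5 nM, annealed 75→25 °C at 1 °C/min) complexed with 100 nM F-neo in 10 mM phosphate, 25 mM KCl, 0.05 mM EDTA, pH 6.5. Test agent added at 100 nM. Emission read at ex 485/em 525 nm. Percent binding = (I−Ic)×100/(Ineo−Ic), referenced to 100 nM kanamycin; duplicate controls.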

Staphylococcus aureus [2] = test: Antibacterial activity against methicillin-resistant Staphylococcus aureus ATCC 1960649 assessed as reduction in bacterial growth at 64 uM incubated for 15 to 20 hrs by broth microdilution method relative to control; format: functional; conditions: time 15-20 hrs; for inhibition of growth at 64 µM: read-out: GI
Escherichia coli [3] = test: Antibacterial activity against Escherichia coli ATCC 25922 assessed as reduction in bacterial growth at 12.5 uM incubated for 15 to 20 hrs by broth microdilution method relative to control; conditions: time 15-20 hrs
Staphylococcus aureus [4] = test: Antibacterial activity against Staphylococcus aureus ATCC 25923 assessed as reduction in bacterial growth at 12.5 uM incubated for 15 to 20 hrs by broth microdilution method relative to control; conditions: time 15-20 hrs
Pseudomonas aeruginosa [5] = test: Antibacterial activity against Pseudomonas aeruginosa ATCC 27853 assessed as reduction in bacterial growth at 12.5 uM incubated for 15 to 20 hrs by broth microdilution method relative to control; conditions: time 15-20 hrs
microRNA 21 [6] = test: Inhibition of premature miRNA-21 (unknown origin) transfected in human MCF7 cells assessed as reduction of maturation of pre-miRNA21 at 5 uM incubated for 48 hrs by qPCR analysis; format: cell-based
Method in brief: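 MCF7 cells treated 48 h at 5 μM, as for the Western blots. Total RNA extracted with TRIzol and DNase-treated; 400-500 ng polyadenylated and reverse-transcribed with oligo(dT) adaptor. SYBR qPCR run in triplicate for mature miR21, normalized to U6 snRNA, fold change by 2^-ΔΔCt.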

microRNA 21 [7] = test: Inhibition of premature miRNA-21 (unknown origin) transfected in human MCF7 cells assessed as increase in PDCD4 expression at 5 uM incubated for 48 hrs by Western blot analysis; format: cell-based
Method in brief: (§1)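 MCF7 cells seeded at 4x10⁴/well, treated 24 h later at 5 μM for 48 h. Controls: antisense LNA transfected at 50 nM, kanamycin forms, streptomycin, untreated. Lysates (40 µg protein) run on SDS-PAGE and blotted to PVDF. Probed with PDCD4 or PTEN (1:1000) plus GAPDH (1:2000) antibodies overnight at 4 °C, then HRP secondary and ECL; bands quantified as fold change versus controls.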

Escherichia coli [8] = test: Antibacterial activity against Escherichia coli ATCC 25922 assessed as reduction in bacterial growth at 64 uM incubated for 15 to 20 hrs by broth microdilution method relative to control; format: functional; conditions: time 15-20 hrs, read-out: GI
Staphylococcus aureus [9] = test: Antibacterial activity against Staphylococcus aureus ATCC 25923 assessed as reduction in bacterial growth at 64 uM incubated for 15 to 20 hrs by broth microdilution method relative to control; format: functional; conditions: time 15-20 hrs, read-out: GI
microRNA 21 [10] = test: Inhibition of premature miRNA-21 (unknown origin) transfected in human MCF7 cells assessed as increase in PTEN expression at 5 uM incubated for 48 hrs by Western blot analysis; format: cell-based; method in brief: as §1
microRNA 21 [11] = test: Binding affinity to pre-miRNA21 (unknown origin) by […]; format: nucleic-acid assay
Method in brief: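 Bio-layer interferometry (Octet RED96) with immobilized pre-miR21. Analytes run at 8-128 nM in 10 mM HEPES, 50 mM NaCl, 0.05% Tween20. Association 5 min, dissociation 10 min; regeneration in 50 mM NaOH, 1 M NaCl. KD derived from the binding curves.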

[12] = Cytotoxicity against human MCF7 cells assessed as reduction cell viability at 2.5 to 5 uM incubated for 24 hrs by MTT assay; format: cell-based; conditions: dose 2.5-5 µM, read-out: INH
Method in brief: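 MTT assay in MCF7 cells seeded at 8000/well and treated 24 h after seeding at 0, 2.5, 5, 7.5 and 10 μM, in triplicate. After 24 h exposure, MTT (0.5 mg/ml) added for 4 h at 37 °C. Crystals dissolved in DMSO and absorbance read at 570 nm to give percent viable cells.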

MCF7 [13] = test: Antimigratory activity in human MCF7 cells assessed as […] at 5 uM incubated for 48 hrs by imaging analysis relative to control; format: functional
Method in brief: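 MCF-7 cells seeded densely and grown to confluence, then scratched with a pipette tip and washed with PBS. Treated at 5μM alongside an untreated well. Wound images quantified in ImageJ; three biological replicates, error bars ± S.D.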

MCF7 [14] = test: Inhibition of epithelial-mesenchymal transition in human MCF7 cells increase in E-cadherin expression at 5 uM incubated for 48 hrs by inverted fluorescence microscopy
Pseudomonas aeruginosa [15] = test: Antibacterial activity against Pseudomonas aeruginosa ATCC 27853 assessed as reduction in bacterial growth at 64 uM incubated for 15 to 20 hrs by broth microdilution method relative to control; format: functional; conditions: time 15-20 hrs, read-out: GI
MCF7 [16] = test: Antiproliferative activity against human MCF7 cells assessed as reduction in Ki67 expression at 5 uM incubated for 48 hrs by fluorescence microscopy; format: functional, cell-based
Method in brief: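 MCF7 cells seeded on coverslips (8x10⁴ per well) and grown 24 h at 37 °C, 5% CO₂, then treated 48 h at 5 μM; untreated and kanamycin controls. Fixed in 3% paraformaldehyde, permeabilized with 0.2% Triton X-100, blocked with 0.5% BSA. Stained with anti-Ki67 (1:1000, overnight) and Alexa Fluor 488 secondary (1:2000, 2 h). Nuclear speckles imaged.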

microRNA 21 [17] = test: Displacement of F-neo from premature miRNA21 (unknown origin) by fluorescence assay; format: nucleic-acid assay
Escherichia coli [18] = test: Antibacterial activity against Escherichia coli ATCC 25922 assessed as reduction in bacterial growth incubated for 15 to 20 hrs by broth microdilution method; format: functional; conditions: time 15-20 hrs
Method in brief: (§2)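 MIC by CLSI broth microdilution on exponential-phase cultures, in triplicate. Compound stocks were made at 10× final in 10% DMSO and added to the bacterial suspension (about 3 x 10⁵ cells/mL in cation-adjusted Mueller-Hinton broth). Final concentrations were 2-fold serial dilutions from 50 μM to 0.78 μM. Plates were incubated humidified at 37°C for 15-20 h, growth was read as absorbance at 595 nm, and % inhibition was averaged from the triplicates.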

Staphylococcus aureus [19] = test: Antibacterial activity against Staphylococcus aureus ATCC 25923 assessed as reduction in bacterial growth incubated for 15 to 20 hrs by broth microdilution method; format: functional; conditions: time 15-20 hrs; method in brief: as §2
Pseudomonas aeruginosa [20] = test: Antibacterial activity against Pseudomonas aeruginosa ATCC 27853 assessed as reduction in bacterial growth incubated for 15 to 20 hrs by broth microdilution method; format: functional; conditions: time 15-20 hrs
Method in brief: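 CLSI broth microdilution on exponential-phase bacteria, ~3 x 10⁵ cells/mL in cation-adjusted Mueller-Hinton broth. Serial 2-fold dilutions give final 50 to 0.78 μM from 10x stocks in 10% DMSO. Incubated 15-20 h at 37°C, humidified. Growth read at 595 nm; percent inhibition averaged from triplicates to give MIC.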

Staphylococcus aureus [21] = test: Antibacterial activity against methicillin-resistant Staphylococcus aureus ATCC 1960649 assessed as reduction in bacterial growth incubated for 15 to 20 hrs by broth microdilution method; format: functional; conditions: time 15-20 hrs; method in brief: as §2

SMILES | inhibition (microRNA 21 [1]) | growth inhibition (GI) (Escherichia coli [3]) | growth inhibition (GI) (Staphylococcus aureus [4]) | growth inhibition (GI) (Pseudomonas aeruginosa [5]) | inhibition (microRNA 21 [6]) | inhibition (microRNA 21 [7]) | inhibition of growth at 64 µM (Escherichia coli [8]) [%] | inhibition of growth at 64 µM (Staphylococcus aureus [9]) [%] | inhibition of growth at 64 µM (Staphylococcus aureus [2]) [%] | other results
C[C@@H](O)[C@H](NC(=O)[C@H](CCCNC(=N)N)NC(=O)CCC(=O)NC[C@H]1O[C@H](O[C@@H]2[C@@H](O)[C@H](O[C@H]3O[C@H](CN)[C@@H](O)[C@H](O)[C@H]3O)[C@@H](N)C[C@H]2N)[C@H](O)[C@@H](N)[C@@H]1O)C(N)=O | 131% | inactive | inactive | inactive | – | – | – | – | – | growth inhibition (GI) (Staphylococcus aureus [2]): inactive
NC[C@H]1O[C@H](O[C@H]2[C@H](O)[C@@H](O[C@H]3O[C@H](CNC(=O)CCC(=O)N[C@@H](Cc4ccc(O)cc4)C(=O)N[C@@H](CC(=O)O)C(N)=O)[C@@H](O)[C@H](N)[C@H]3O)[C@H](N)C[C@@H]2N)[C@H](O)[C@@H](O)[C@@H]1O | 5% | inactive | inactive | inactive | Active | Active | – | – | – | growth inhibition (GI) (Staphylococcus aureus [2]): inactive
N=C(N)NCCC[C@H](NC(=O)CCC(=O)NC[C@H]1O[C@H](O[C@@H]2[C@@H](O)[C@H](O[C@H]3O[C@H](CN)[C@@H](O)[C@H](O)[C@H]3O)[C@@H](N)C[C@H]2N)[C@H](O)[C@@H](N)[C@@H]1O)C(=O)N[C@@H](CS)C(N)=O | – | – | – | inactive | – | – | 13 | 20 | 25 | –
NC[C@H]1O[C@H](O[C@H]2[C@H](O)[C@@H](O[C@H]3O[C@H](CNC(=O)CCC(=O)N[C@@H](Cc4ccccc4)C(=O)N[C@@H](CS)C(N)=O)[C@@H](O)[C@H](N)[C@H]3O)[C@H](N)C[C@@H]2N)[C@H](O)[C@@H](O)[C@@H]1O | 140% | inactive | inactive | inactive | Active | Active | – | – | 22 | inhibition (microRNA 21 [10]): Active; Kd (microRNA 21 [11]): 43.6 nM; cytotoxicity at 24 h, up to 5 µM [12]: 2%; Activity (MCF7 [13]): >50%; inhibition (MCF7 [14]): Active
N=C(N)NCCC[C@H](NC(=O)[C@H](CCCNC(=N)N)NC(=O)CCC(=O)NC[C@H]1O[C@H](O[C@@H]2[C@@H](O)[C@H](O[C@H]3O[C@H](CN)[C@@H](O)[C@H](O)[C@H]3O)[C@@H](N)C[C@H]2N)[C@H](O)[C@@H](N)[C@@H]1O)C(N)=O | 137% | – | – | – | Active | Active | 25 | 29 | 30 | Activity (microRNA 21 [11]; dose 16.0 nM): Active; inhibition of growth at 64 µM (Pseudomonas aeruginosa [15]): 11%
CN[C@@H]1[C@H](O[C@H]2[C@H](O[C@H]3[C@H](O)[C@@H](O)[C@H](N=C(N)N)[C@@H](O)[C@@H]3N=C(N)N)O[C@@H](C)[C@]2(O)C=O)O[C@@H](CO)[C@H](O)[C@H]1O | 107% | – | – | – | – | – | – | – | – | –
NC[C@H]1O[C@H](O[C@H]2[C@H](O)[C@@H](O[C@H]3O[C@H](CNC(=O)CCC(=O)N[C@@H](Cc4ccc(O)cc4)C(=O)N[C@@H](CS)C(N)=O)[C@@H](O)[C@H](N)[C@H]3O)[C@H](N)C[C@@H]2N)[C@H](O)[C@@H](O)[C@@H]1O | 133% | inactive | – | inactive | – | – | – | 34 | 38 | inhibition (MCF7 [16]): Active
NC[C@H]1O[C@H](O[C@H]2[C@H](O)[C@@H](O[C@H]3O[C@H](CO)[C@@H](O)[C@H](N)[C@H]3O)[C@H](N)C[C@@H]2N)[C@H](O)[C@@H](O)[C@@H]1O [KANAMYCIN] | 107% and 100% | – | – | – | – | – | 100 | 100 | 41 | IC50 (microRNA 21 [17]): 1100 nM; inhibition (MCF7 [16]): inactive; MIC (Escherichia coli [18]): 4 µM (≈ 1.94 µg/mL); MIC (Staphylococcus aureus [19]): 4 µM (≈ 1.94 µg/mL); MIC (Pseudomonas aeruginosa [20]): > 256 µM; MIC (Staphylococcus aureus [21]): > 256 µM; inhibition of growth at 64 µM (Pseudomonas aeruginosa [15]): 11%

From ChEMBL document CHEMBL4715681, “Targeting miRNA by tunable small molecule binders: peptidic aminosugar mediated interference in miR-21 biogenesis reverts epithelial to mesenchymal transition” (Medchemcomm, 2018)
